Results from ChEMBL document CHEMBL4152354, “A reusable magnetic nickel nanoparticle based catalyst for the aqueous synthesis of diverse heterocycles and their evaluation as potential anti-bacterial agent” (2018).
Converted amounts (≈) assume the structure as drawn.

Assays:
Assay type in all cases: functional
[1] = tested on: Streptococcus pyogenes; assay: Antibacterial activity against Streptococcus pyogenes MTCC 1925 assessed as zone of inhibition at 100 uL after 24 hrs by agar well-diffusion method
Procedure, shortened: (§1)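 Mueller-Hinton agar plates swabbed with a bacterial suspension adjusted to 1.5×10^8 CFU/ml. Each 5 mm well received 100 µl of compound, and plates were incubated at 37°C for 24 h. Chloramphenicol (30 mcg) was the positive control and DMSO the negative control. Inhibition zones around wells were measured manually, in triplicate.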

[2] = tested on: Salmonella enterica; assay: Antibacterial activity against Salmonella enterica MTCC 735 assessed as zone of inhibition at 100 uL after 24 hrs by agar well-diffusion method
[3] = tested on: Escherichia coli; assay: Antibacterial activity against Escherichia coli MTCC 730 assessed as zone of inhibition at 100 uL after 24 hrs by agar well-diffusion method; procedure, shortened: as §1
[4] = tested on: Bacillus cereus; assay: Antibacterial activity against Bacillus cereus MTCC 430 assessed as zone of inhibition at 100 uL after 24 hrs by agar well-diffusion method; procedure, shortened: as §1
[5] = tested on: Klebsiella pneumoniae; assay: Antibacterial activity against Klebsiella pneumoniae MTCC 109 assessed as zone of inhibition at 100 uL after 24 hrs by agar well-diffusion method; procedure, shortened: as §1
[6] = tested on: Bacillus cereus; assay: Antibacterial activity against Bacillus cereus MTCC 430 after 18 hrs by TTC staining based broth microdilution method; details: MTCC 430, 18 h
Procedure, shortened: (§2)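 Broth microdilution in Mueller-Hinton broth. 50 µl of inoculum from a 0.5 McFarland suspension was added to 50 µl of compound, giving final concentrations of 0.024–400 mg/ml in DMSO. Sealed plates were incubated at 37°C for 18 h, then 50 µl of 0.5% TTC was added for 1 h in the dark. MIC was the lowest concentration with no visible growth (well stays clear). Triplicate; mean ± SD.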

[7] = tested on: Klebsiella pneumoniae; assay: Antibacterial activity against Klebsiella pneumoniae MTCC 109 after 18 hrs by TTC staining based broth microdilution method; details: MTCC 109, 18 h; procedure, shortened: as §2

## COc1cc(C(c2c(C)[nH][nH]c2=O)C2C(=O)NC(=O)NC2=O)ccc1O (configuration not stated)
[1]
  inhibition zone (IZ): 16 mm
[2]
  inhibition zone (IZ): 10 mm
[3]
  inhibition zone (IZ): 17 mm
[4]
  inhibition zone (IZ): 20 mm
[5]
  inhibition zone (IZ): 16 mm
[6]
  MIC: 390 µg/mL (≈ 1080 µM)
[7]
  MIC: 780 µg/mL (≈ 2160 µM)

## CC1(C)CC(=O)C(C(C2=C(O)CC(C)(C)CC2=O)c2cccc(F)c2)=C(O)C1
[1]
  inhibition zone (IZ): 0 mm
[2]
  inhibition zone (IZ): 0 mm
[3]
  inhibition zone (IZ): 0 mm
[4]
  inhibition zone (IZ): 0 mm
[5]
  inhibition zone (IZ): 0 mm

## Cc1[nH][nH]c(=O)c1C(c1ccc(Cl)cc1)C1C(=O)NC(=O)NC1=O (configuration not stated)
[1]
  inhibition zone (IZ): 16 mm
[2]
  inhibition zone (IZ): 11 mm
[3]
  inhibition zone (IZ): 17 mm
[4]
  inhibition zone (IZ): 17 mm
[5]
  inhibition zone (IZ): 21 mm
[6]
  MIC: 1560 µg/mL (≈ 4470 µM)
[7]
  MIC: 390 µg/mL (≈ 1120 µM)

## COc1cc(C(c2c(C)[nH][nH]c2=O)C2C(=O)NC(=O)NC2=O)cc(OC)c1OC (configuration not stated)
[1]
  inhibition zone (IZ): 17 mm
[2]
  inhibition zone (IZ): 11 mm
[3]
  inhibition zone (IZ): 13 mm
[4]
  inhibition zone (IZ): 13 mm
[5]
  inhibition zone (IZ): 19 mm
[6]
  MIC: 1560 µg/mL (≈ 3860 µM)
[7]
  MIC: 390 µg/mL (≈ 964 µM)

## CC1(C)CC(=O)C(C(C2=C(O)CC(C)(C)CC2=O)c2ccc(Br)cc2)=C(O)C1
[1]
  inhibition zone (IZ): 10 mm
[2]
  inhibition zone (IZ): 0 mm
[3]
  inhibition zone (IZ): 11 mm
[4]
  inhibition zone (IZ): 11 mm
[5]
  inhibition zone (IZ): 11 mm

## CN(C)c1ccc(C(C2=C(O)CC(C)(C)CC2=O)C2=C(O)CC(C)(C)CC2=O)cc1
[1]
  inhibition zone (IZ): 0 mm
[2]
  inhibition zone (IZ): 0 mm
[3]
  inhibition zone (IZ): 0 mm
[4]
  inhibition zone (IZ): 0 mm
[5]
  inhibition zone (IZ): 0 mm

## Cc1ccc(C(c2c(C)[nH][nH]c2=O)C2C(=O)NC(=O)NC2=O)cc1 (configuration not stated)
[1]
  inhibition zone (IZ): 11 mm
[2]
  inhibition zone (IZ): 10 mm
[3]
  inhibition zone (IZ): 12 mm
[4]
  inhibition zone (IZ): 12 mm
[5]
  inhibition zone (IZ): 10 mm
[6]
  MIC: 6250 µg/mL (≈ 19000 µM)
[7]
  MIC: 3120 µg/mL (≈ 9500 µM)

## Cc1[nH][nH]c(=O)c1C(c1cccc([N+](=O)[O-])c1)C1C(=O)NC(=O)NC1=O (configuration not stated)
[1]
  inhibition zone (IZ): 14 mm
[2]
  inhibition zone (IZ): 10 mm
[3]
  inhibition zone (IZ): 11 mm
[4]
  inhibition zone (IZ): 13 mm
[5]
  inhibition zone (IZ): 15 mm
[6]
  MIC: 1560 µg/mL (≈ 4340 µM)
[7]
  MIC: 780 µg/mL (≈ 2170 µM)

## COc1ccc(C(C2=C(O)CC(C)(C)CC2=O)C2=C(O)CC(C)(C)CC2=O)cc1OC
[1]
  inhibition zone (IZ): 0 mm
[2]
  inhibition zone (IZ): 0 mm
[3]
  inhibition zone (IZ): 0 mm
[4]
  inhibition zone (IZ): 0 mm
[5]
  inhibition zone (IZ): 0 mm

## Cc1[nH][nH]c(=O)c1C(c1ccccc1[N+](=O)[O-])C1C(=O)NC(=O)NC1=O (configuration not stated)
[1]
  inhibition zone (IZ): 12 mm
[2]
  inhibition zone (IZ): 10 mm
[3]
  inhibition zone (IZ): 11 mm
[4]
  inhibition zone (IZ): 14 mm
[5]
  inhibition zone (IZ): 13 mm
[6]
  MIC: 6250 µg/mL (≈ 17400 µM)
[7]
  MIC: 3120 µg/mL (≈ 8680 µM)

## O=c1oc2ccccc2c(O)c1C(c1cccc(Br)c1)c1c(O)c2ccccc2oc1=O
[1]
  inhibition zone (IZ): 21 mm
[2]
  inhibition zone (IZ): 11 mm
[3]
  inhibition zone (IZ): 19 mm
[4]
  inhibition zone (IZ): 13 mm
[5]
  inhibition zone (IZ): 20 mm
[6]
  MIC: 3120 µg/mL (≈ 6350 µM)
[7]
  MIC: 390 µg/mL (≈ 794 µM)

## O=c1oc2ccccc2c(O)c1C(c1cccc(F)c1)c1c(O)c2ccccc2oc1=O
[1]
  inhibition zone (IZ): 21 mm
[2]
  inhibition zone (IZ): 12 mm
[3]
  inhibition zone (IZ): 18 mm
[4]
  inhibition zone (IZ): 15 mm
[5]
  inhibition zone (IZ): 21 mm
[6]
  MIC: 780 µg/mL (≈ 1810 µM)
[7]
  MIC: 390 µg/mL (≈ 906 µM)

## Cc1[nH][nH]c(=O)c1C(c1ccc(N(C)C)cc1)C1C(=O)NC(=O)NC1=O (configuration not stated)
[1]
  inhibition zone (IZ): 10 mm
[2]
  inhibition zone (IZ): 12 mm
[3]
  inhibition zone (IZ): 10 mm
[4]
  inhibition zone (IZ): 13 mm
[5]
  inhibition zone (IZ): 10 mm
[6]
  MIC: 3120 µg/mL (≈ 8730 µM)
[7]
  MIC: 3120 µg/mL (≈ 8730 µM)

## CC1(C)CC(=O)C(C(C2=C(O)CC(C)(C)CC2=O)c2ccc(Cl)cc2)=C(O)C1
[1]
  inhibition zone (IZ): 0 mm
[2]
  inhibition zone (IZ): 0 mm
[3]
  inhibition zone (IZ): 0 mm
[4]
  inhibition zone (IZ): 0 mm
[5]
  inhibition zone (IZ): 0 mm

## Cc1[nH][nH]c(=O)c1C(c1ccc(Br)cc1)C1C(=O)NC(=O)NC1=O (configuration not stated)
[1]
  inhibition zone (IZ): 17 mm
[2]
  inhibition zone (IZ): 10 mm
[3]
  inhibition zone (IZ): 15 mm
[4]
  inhibition zone (IZ): 15 mm
[5]
  inhibition zone (IZ): 15 mm
[6]
  MIC: 780 µg/mL (≈ 1980 µM)
[7]
  MIC: 780 µg/mL (≈ 1980 µM)

## CCOc1ccc(C(C2=C(O)CC(C)(C)CC2=O)C2=C(O)CC(C)(C)CC2=O)cc1
[1]
  inhibition zone (IZ): 0 mm
[2]
  inhibition zone (IZ): 0 mm
[3]
  inhibition zone (IZ): 0 mm
[4]
  inhibition zone (IZ): 0 mm
[5]
  inhibition zone (IZ): 0 mm

## Cc1ccc(C(c2c(O)c3ccccc3oc2=O)c2c(O)c3ccccc3oc2=O)cc1
[1]
  inhibition zone (IZ): 25 mm
[2]
  inhibition zone (IZ): 10 mm
[3]
  inhibition zone (IZ): 19 mm
[4]
  inhibition zone (IZ): 18 mm
[5]
  inhibition zone (IZ): 20 mm
[6]
  MIC: 390 µg/mL (≈ 915 µM)
[7]
  MIC: 390 µg/mL (≈ 915 µM)
